Published values gathered from unrelated publications.
Protocols differ between the studies behind these lines. ≈ marks a conversion by molar mass, not a printed value.
Organism: Candida albicans

C[C@@H]1[C@H](O)[C@@H](C)/C=C/C=C/C=C/C=C/C=C/C=C/C=C/[C@H](O[C@@H]2O[C@H](C)[C@@H](O)[C@H](N)[C@@H]2O)C[C@@H]2O[C@](O)(C[C@@H](O)C[C@@H](O)[C@H](O)CC[C@@H](O)C[C@@H](O)CC(=O)O[C@H]1C)C[C@H](O)[C@H]2C(=O)O — inhibition zone (microbial growth; 1000 µg/mL): 21 mm
O=C(CCCCCCCCCC[P+](c1ccccc1)(c1ccccc1)c1ccccc1)Nc1ccc(O)c(O)c1.[Br-] — MIC (microbial growth; broth dilution; ATCC90028; 24 h): 32 µg/mL
C[C@@H]1[C@H](O)[C@@H](C)/C=C/C=C/C=C/C=C/C=C/C=C/C=C/[C@H](O[C@@H]2O[C@H](C)[C@@H](O)[C@H](N)[C@@H]2O)C[C@@H]2O[C@](O)(C[C@@H](O)C[C@@H](O)[C@H](O)CC[C@@H](O)C[C@@H](O)CC(=O)O[C@H]1C)C[C@H](O)[C@H]2C(=O)O — MFC (microbial killing; ATCC90028): 1.35 µM
C[C@@H]1[C@H](O)[C@@H](C)/C=C/C=C/C=C/C=C/C=C/C=C/C=C/[C@H](O[C@@H]2O[C@H](C)[C@@H](O)[C@H](N)[C@@H]2O)C[C@@H]2O[C@](O)(C[C@@H](O)C[C@@H](O)[C@H](O)CC[C@@H](O)C[C@@H](O)CC(=O)O[C@H]1C)C[C@H](O)[C@H]2C(=O)O — IC50 (microbial growth; ATCC90028): 0.25 µg/mL (≈ 0.271 µM)
C#CCCCCCCCCCCCC(O)CC(O)CO (stereo not shown) — IC50 (microbial growth; broth dilution; ATCC90028): > 200 µg/mL
CCCCCCCOc1c(OC)cc(NC(C)CCCN)c2nc(C(C)(C)C)ccc12 (stereo not shown) — MFC (microbial killing; ATCC90028): 10 µg/mL
O=C(O)c1cn(C2CC2)c2cc(N3CCNCC3)c(F)cc2c1=O — MIC (microbial growth; broth dilution): 12.5 µM
C[C@@H]1[C@H](O)[C@@H](C)/C=C/C=C/C=C/C=C/C=C/C=C/C=C/[C@H](O[C@@H]2O[C@H](C)[C@@H](O)[C@H](N)[C@@H]2O)C[C@@H]2O[C@](O)(C[C@@H](O)C[C@@H](O)[C@H](O)CC[C@@H](O)C[C@@H](O)CC(=O)O[C@H]1C)C[C@H](O)[C@H]2C(=O)O — IC50 (microbial growth; broth dilution; ATCC90028): 0.27 µg/mL (≈ 0.292 µM)
C[C@@H]1[C@H](O)[C@@H](C)/C=C/C=C/C=C/C=C/C=C/C=C/C=C/[C@H](O[C@@H]2O[C@H](C)[C@@H](O)[C@H](N)[C@@H]2O)C[C@@H]2O[C@](O)(C[C@@H](O)C[C@@H](O)[C@H](O)CC[C@@H](O)C[C@@H](O)CC(=O)O[C@H]1C)C[C@H](O)[C@H]2C(=O)O — inhibition zone (microbial growth; disc diffusion; 35 µg/disc): 11 mm
O=C(Cc1cc(O)c(O)c(O)c1)NCCCCCCCC[P+](c1ccccc1)(c1ccccc1)c1ccccc1.[Br-] — MIC (microbial growth; broth dilution; ATCC90028; 24 h): > 32 µg/mL
Cc1cc(N)c2ccccc2[n+]1CCCCCCCCCC[n+]1c(C)cc(N)c2ccccc21 — inhibition zone (microbial growth; disc diffusion; 50 µg/disc): 13 mm
C#CCCCCCCCCC=CCC(O)CC(O)CO (stereo not shown) — IC50 (microbial growth; broth dilution; ATCC90028): > 8 µg/mL
Clc1ccccc1C(c1ccccc1)(c1ccccc1)n1ccnc1 — inhibition zone (microbial growth; disc diffusion; 100 µg/mL): 21 mm
